Measurements from ChEMBL document CHEMBL1146071, “2,4-diaminopyrimidine derivatives as potent growth hormone secretagogue receptor antagonists” (J Med Chem, 2006).

How the values were obtained:
[1] = target: T1, Growth hormone secretagogue receptor type 1 (Homo sapiens, UniProt Q92847); experiment: Displacement of [125I]ghrelin from human GHS receptor expressed in CHOK cells; format: cell-based
In short: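 Membranes from CHO-K cells expressing human ghrelin receptor, prepared by sonication and a 60000g spin. Filtered onto PEI-soaked GF/C, washed cold, scintillation counted; percent inhibition, sigmoidal fit for IC50.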

[2] = target: T1, Growth hormone secretagogue receptor type 1; experiment: Antagonist activity at human GHS receptor by inhibition of ghrelin-induced intracellular calcium flux in CHOK cells; format: functional, cell-based
In short: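 CHO-K cells stably expressing human GHS-R, grown in Ultra-CHO medium with 1% dialyzed FCS and 400 µg/mL G418, plated to confluency overnight. Loaded with Fluo-4 AM plus probenecid for 1-3 h in the dark at RT, then washed. On FLIPR (ex 488/em 520 nm), compound added first and read 3 min, then ghrelin added and read another 3 min. Duplicate or triplicate wells; sigmoidal fit for IC50.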

[3] = AUC in Sprague-Dawley rat at 5 mg/kg, iv; format: ADME, organism-based, Plasma; parameters: dose 5 mg/kg, route intravenous; settings: Sprague-Dawley, plasma
In short: (§1)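 Rats dosed at 5 mg/kg: iv for AUC (µg·h/mL), clearance (L/h·kg) and Cmax (µg/mL); oral for bioavailability unless stated otherwise. Brain (µg/g) and plasma levels taken at 1 and 8 h. Mean of n = 3.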

[4] = Oral bioavailability in Sprague-Dawley rat at 5 mg/kg; format: ADME, organism-based; settings: in vivo; in short: as §1
[5] = Half life in Sprague-Dawley rat at 5 mg/kg; format: ADME, organism-based; parameters: dose 5 mg/kg; settings: in vivo; in short: as §1
[6] = Plasma clearance in Sprague-Dawley rat at 5 mg/kg, iv; format: ADME, organism-based; parameters: dose 5 mg/kg, route intravenous; in short: as §1
[7] = Concentration in Sprague-Dawley rat brain at 5 mg/kg after 1 hr; format: ADME, organism-based; parameters: dose 5 mg/kg; settings: read-out: Ct; in short: as §1
[8] = Plasma concentration in Sprague-Dawley rat at 5 mg/kg after 1 hr; format: ADME, organism-based; parameters: dose 5 mg/kg; in short: as §1
[9] = Cmax in Sprague-Dawley rat at 5 mg/kg, iv; format: ADME, organism-based; parameters: dose 5 mg/kg, route intravenous; settings: in vivo; in short: as §1
[10] = Concentration in Sprague-Dawley rat brain at 30 mg/kg, ip after 8 hrs; format: ADME, organism-based; parameters: dose 30 mg/kg, route intraperitoneal; settings: read-out: Ct
In short: (§2)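 Rats given 30 mg/kg ip. Brain (µg/g) and plasma levels measured at 1 and 8 h after dosing.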

[11] = Concentration in Sprague-Dawley rat brain at 30 mg/kg, ip after 1 hr; format: ADME, organism-based; parameters: dose 30 mg/kg, route intraperitoneal; settings: read-out: Ct; in short: as §2
[12] = Plasma concentration in Sprague-Dawley rat at 30 mg/kg, ip after 8 hrs; format: ADME, organism-based; parameters: dose 30 mg/kg, route intraperitoneal; in short: as §2
[13] = Plasma concentration in Sprague-Dawley rat at 30 mg/kg, ip after 1 hr; format: ADME, organism-based; parameters: dose 30 mg/kg, route intraperitoneal; in short: as §2

T1 sequence (Q92847 whole entry): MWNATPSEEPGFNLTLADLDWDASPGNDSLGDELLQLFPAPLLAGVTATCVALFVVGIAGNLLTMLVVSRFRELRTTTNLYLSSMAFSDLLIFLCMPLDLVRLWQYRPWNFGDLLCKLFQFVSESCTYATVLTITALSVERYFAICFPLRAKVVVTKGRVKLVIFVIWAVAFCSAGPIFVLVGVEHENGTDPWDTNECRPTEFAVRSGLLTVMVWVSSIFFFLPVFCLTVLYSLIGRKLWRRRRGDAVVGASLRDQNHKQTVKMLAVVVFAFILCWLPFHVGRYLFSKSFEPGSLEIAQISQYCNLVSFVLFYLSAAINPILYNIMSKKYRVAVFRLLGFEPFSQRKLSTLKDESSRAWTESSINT

| SMILES | IC50 [1] | IC50 [2] | AUC [3] | bioavailability [4] | half-life [5] | clearance [6] | concentration at 1 h [7] | concentration at 1 h [8] | Cmax [9] | concentration at 8 h [10] | concentration at 1 h [11] | concentration at 8 h [12] | concentration at 1 h [13] |
| --- | --- | --- | --- | --- | --- | --- | --- | --- | --- | --- | --- | --- | --- |
| CCc1nc(N)nc(N)c1-c1ccc(NCc2cc(F)c(S(=O)(=O)C(F)(F)F)c(F)c2)cc1 | 21 nM | 690 nM | – | – | – | – | – | – | – | – | – | – | – |
| CCc1nc(N)nc(N)c1-c1ccc(NCc2ccc(C(C)=O)cc2)cc1 | 57 nM | 110 nM | 680 ng·h/mL | 51% | 2.4 h | 61.7 mL/min/kg | 420 ng/g | 120 ng/mL | 140 ng/mL | – | – | – | – |
| Nc1nc(N)c(-c2ccc(NCc3ccc(Cl)cc3)cc2)c(CCc2ccccc2)n1 | 3170 nM | 3350 nM | – | – | – | – | – | – | – | 400 ng/g | 1340 ng/g | 90 ng/mL | 800 ng/mL |
| CCc1nc(N)nc(N)c1-c1ccc(NCc2ccc([N+](=O)[O-])cc2)cc1 | 11 nM | 23 nM | 1600 ng·h/mL | 68% | 5.5 h | 43.3 mL/min/kg | 530 ng/g | 270 ng/mL | 140 ng/mL | – | – | – | – |
| Nc1nc(N)c(-c2ccc(NCc3ccncc3)cc2)c(COCc2ccccc2)n1 | 21 nM | 86 nM | – | – | – | – | – | – | – | – | – | – | – |

These reach a lower IC50 [1]. Values come first.

| IC50 [1] | IC50 [2] | AUC [3] | bioavailability [4] | half-life [5] | clearance [6] | concentration at 1 h [7] | concentration at 1 h [8] | Cmax [9] | concentration at 8 h [10] | concentration at 1 h [11] | concentration at 8 h [12] | concentration at 1 h [13] | SMILES |
| --- | --- | --- | --- | --- | --- | --- | --- | --- | --- | --- | --- | --- | --- |
| 5.7 nM | 42 nM | – | – | – | – | – | – | – | – | – | – | – | CCc1nc(N)nc(N)c1-c1ccc(NCc2ccc(S(C)(=O)=O)cc2)c(Br)c1 |
| 2.4 nM | 45 nM | – | – | – | – | – | – | – | – | – | – | – | CCc1nc(N)nc(N)c1-c1ccc(NCc2cc(F)c(S(C)(=O)=O)c(F)c2)cc1 |
| 4.2 nM | 11 nM | 2700 ng·h/mL | 78% | 8.7 h | 26.7 mL/min/kg | 30 ng/g | 1040 ng/mL | 160 ng/mL | – | – | – | – | CCc1nc(N)nc(N)c1-c1ccc(NCc2ccc(S(C)(=O)=O)cc2)c(Cl)c1 |
| 0.8 nM | 16 nM | – | – | – | – | – | – | – | – | – | – | – | Nc1nc(N)c(-c2ccc(CNc3ccc([N+](=O)[O-])cc3)cc2)c(COCc2ccccc2)n1 |
